Measured values of several laboratories.
Each line is one published result; the experiments were not run side by side.
Cell line: MCF7
Effect on: cell growth or viability

Nc1ccn([C@@H]2O[C@H](CO)[C@@H](O)C2(F)F)c(=O)n1 — IC50 (MTT; 24 h): 2.75 µg/mL
Clc1ccc(Cn2nc(-c3ncc(-c4ccccc4)s3)c3ccccc32)c(Cl)c1 — IC50 (48 h): 65.2 µM
O=C1Nc2ccccc2C1=Nc1cccc(Cl)c1 — IC50 (MTT; 48 h): > 100 µM
CN1CCC(NC2CCc3[nH]c4c(C(N)=O)ccc(-c5ccccc5Cl)c4c3C2)CC1 (centres unmarked) — IC50 (96 h): 0.0164 µM
CCOC(=O)C(=CNc1ccc(Oc2ccccc2)cc1)C(=O)OCC — IC50 (MTT; 48 h): 115 µM
CN(C)c1ccc(Nc2nc(-c3ccncc3)nc3c2CC(N)CC3)cc1 (centres unmarked) — IC50 (MTT): 15.8 µM
COc1cc(C=NNC(=O)c2cc(-c3ccccc3)n(-c3ccc(S(N)(=O)=O)cc3)n2)cc(OC)c1OC — IC50 (fluorescence; 48 h): 21.6 µM
O=C1CS/C(=N\c2cc(C(F)(F)F)ccc2-c2nnc(N3C(=O)CS/C3=N\c3ccc(Cl)cc3)s2)N1c1ccc(Cl)cc1 — IC50 (MTT): 52.5 µM
Cc1nnc(-c2nn(Cc3ccc(Cl)cc3Cl)c3ccccc23)o1 — IC50 (48 h): 19.8 µM
O=C1CSC(=Nc2cc(C(F)(F)F)ccc2-c2nnc(N3C(=O)CSC3=Nc3ccc([N+](=O)[O-])cc3)s2)N1c1ccc([N+](=O)[O-])cc1 — IC50 (MTT): 79.5 µM
C[C@H]1[C@H](C)CC[C@]2(C(=O)O)CC[C@]3(C)C(=CC[C@@H]4[C@@]5(C)CC[C@H](O)C(C)(C)[C@@H]5CC[C@]43C)[C@H]12 — IC50 (thymidine uptake; 24 h): 25.7 µM
COc1ccccc1/C=N/N=C1\C(=O)Nc2ccccc21 — IC50 (MTT; 24 h): 45.6 µg/mL
CC(C)c1cccc(C(C)C)c1N=C1C(=O)Nc2ccccc21 — IC50 (MTT; 48 h): 0.69 µM
O=C(O)c1c[nH]c2ccc(Oc3ccccc3)cc2c1=O — IC50 (MTT): ≥ 200 µM
COc1ccc(N(Cc2csc(-c3ccccc3)n2)C(=O)CCCCCC(=O)NO)cc1 — IC50 (MTT; 72 h): 3.12 µM
CC(=O)O[C@H]1C(=O)[C@@]2(C)[C@H]([C@H](OC(=O)c3ccccc3)[C@]3(O)C[C@H](OC(=O)[C@H](O)[C@@H](NC(=O)c4ccccc4)c4ccccc4)C(C)=C1C3(C)C)[C@]1(OC(C)=O)CO[C@@H]1C[C@@H]2O — IC50 (MTT; 48 h): > 100 µM
O=C1CS/C(=N\c2cc(C(F)(F)F)ccc2-c2nnc(N3C(=O)CS/C3=N\c3cccc(Cl)c3)s2)N1c1cccc(Cl)c1 — IC50 (MTT): 49.2 µM
CC(=O)c1nc2ccccc2n1Cc1cn([C@@H]2O[C@H](CO)[C@H](O)[C@H](O)[C@H]2O)nn1 — IC50 (LDH; 48 h): 2.89 µM
O=C1C(=Nc2ccc(Cl)cc2)c2ccccc2N1Cc1cccc(Cl)c1 — IC50 (MTT; 48 h): 9.41 µM
C/C(=N\NC(=O)/N=C(\C)c1c(O)c2ccccc2oc1=O)c1c(O)c2ccccc2oc1=O — IC50 (MTT; 48 h): 12.6 µM
NS(=O)(=O)c1ccc(-n2nc(C(=O)NN3C(=O)c4ccccc4C3=O)cc2-c2ccccc2)cc1 — IC50 (fluorescence; 48 h): 38.7 µM
CC(C)c1ccc(/C=C2\N=C(SCC(=O)O)N(c3ccccc3)C2=O)cc1 — IC50 (MTT): 49.2 µg/mL
S=C(N/N=C/c1cccc2cc3ccccc3nc12)Nc1ccccc1 — IC50 (MTT; 48 h): > 50 µM
O=C(C=Cc1ccc(OCCCCOc2ccc(C=CC(=O)c3cccs3)cc2)cc1)c1cccs1 — IC50 (MTT; 48 h): 134 µM
O=C(NCc1ccc(OC(F)(F)F)cc1)c1cn(Cc2ccc(F)cc2)c2ccc(Oc3ccccc3)cc2c1=O — IC50 (MTT; 48 h): 79.6 µM
Cc1nc2ccc(-c3ccc(F)cc3F)cc2c(O)c1C(=O)O — IC50 (MTT; 48 h): ≥ 100 µM
COc1cccc2c1C(=O)c1c(O)c3c(c(O)c1C2=O)C[C@@](O)(C(=O)CO)C[C@@H]3O[C@H]1C[C@H](N)[C@H](O)[C@H](C)O1 — IC50 (MTT; 48 h): 0.5 µM
CC(=O)O[C@@H]1[C@@H](OC(C)=O)[C@H](OC(C)=O)CO[C@H]1n1cc(Cn2c(C(=O)/C=C/c3ccc(F)cc3)nc3ccccc32)nn1 — IC50 (LDH; 48 h): 2.98 µM
O=C(NO)Nc1nc2c(Cl)cc(Cl)cc2c(=O)n1-c1ccc(Cl)cc1 — IC50 (MTT; 48 h): > 200 µM
Cc1nc2ccc(-c3ccc(F)cc3)cc2c(O)c1C(=O)O — IC50 (MTT; 48 h): ≥ 100 µM
CC1CCC(C(C)C)C(OC2=C(Cl)C(=O)c3ccccc3C2=O)C1 (centres unmarked) — IC50 (MTT; 24 h): 21.9 µg/mL
NNc1nc2ccc(Br)cc2c(=O)n1-c1ccccc1 — IC50 (MTT; 48 h): 46.4 µM
O=C(O)c1nn(Cc2ccc(Cl)cc2Cl)c2ccccc12 — IC50 (48 h): 113 µM
C[C@H]1[C@H](C)CC[C@]2(C)CC[C@]3(C)C(=CC(=O)[C@@H]4[C@@]5(C)CC[C@@H](O)[C@](C)(C(=O)NCc6cn(-c7ccc(F)cc7)nn6)[C@@H]5CC[C@]43C)[C@H]12 — IC50 (MTT; 24 h): 76.4 µM
O=[N+]([O-])c1cc(I)c(O)c(C=NNc2ccc(Br)cc2)c1 — IC50 (MTT; 24 h): 13.7 µM
CN(C)c1cccc(Nc2nc(-c3ccncc3)nc3c2CNCC3)c1 — IC50 (MTT): 46.4 µM
Cc1ccc(NNc2nc3ccc(Br)cc3c(=O)n2-c2ccccc2)cc1 — IC50 (MTT; 48 h): > 200 µM
O=C1C(Cl)=C(n2cncn2)C(=O)c2ccccc21 — IC50 (MTT; 24 h): 26.8 µg/mL
CC(C)c1cccc(C(C)C)c1N=C1C(=O)N(Cc2ccccc2)c2ccccc21 — IC50 (MTT; 48 h): 12.6 µM
FC(F)(F)c1ccc(-c2nnc(-c3nn(Cc4ccc(Cl)cc4Cl)c4ccccc34)o2)cc1 — IC50 (48 h): 71.1 µM
CC(C)[C@@H](CS(=O)(=O)C(C)C)N1C(=O)[C@@](C)(CC(=O)O)C[C@H](c2cccc(Cl)c2)[C@H]1c1ccc(Cl)cc1 — IC50 (ATP luminescence; 48 h): ~3.9 µM
CN(C)C(=O)Nc1nc2c(Cl)cc(Cl)cc2c(=O)n1-c1ccccc1 — IC50 (MTT; 48 h): > 200 µM
Cc1cccc(N=C2C(=O)N(Cc3ccc(Br)cc3)c3ccccc32)c1 — IC50 (MTT; 48 h): 9.69 µM
COc1cccc2c1C(=O)c1c(O)c3c(c(O)c1C2=O)C[C@@](O)(C(=O)CO)C[C@@H]3O[C@H]1C[C@H](N)[C@H](O)[C@H](C)O1 — IC50 (MTT): 34.3 µM
C/C(=N\C(=N)/N=C(\C)c1c(O)c2ccccc2oc1=O)c1c(O)c2ccccc2oc1=O — IC50 (MTT; 48 h): 19.6 µM
COc1ccc(-n2cc(CNC(=O)[C@@]3(C)[C@H](O)CC[C@@]4(C)[C@H]3CC[C@]3(C)[C@@H]4C(=O)C=C4[C@@H]5[C@@H](C)[C@H](C)CC[C@]5(C)CC[C@]43C)nn2)cc1 — IC50 (MTT; 24 h): 79 µM
O=C(/C=C/c1ccc(F)cc1)c1nc2ccccc2n1Cc1cn([C@@H]2OC[C@@H](O)[C@H](O)[C@H]2O)nn1 — IC50 (LDH; 48 h): 2.06 µM
CCc1ccc(N=C2C(=O)N(Cc3ccccc3)c3ccccc32)cc1 — IC50 (MTT; 48 h): 10.5 µM
CCCNC(=S)N/N=C/c1cccc2cc3ccccc3nc12 — IC50 (MTT; 48 h): 48.1 µM
O=C(C=Cc1ccc(OCCOc2ccc(C=CC(=O)c3cccs3)cc2)cc1)c1cccs1 — IC50 (MTT; 48 h): 11.5 µM
O=C1C(=Nc2ccc(Cl)cc2Br)c2ccccc2N1Cc1ccc(Br)cc1 — IC50 (MTT; 48 h): 2.54 µM
COc1cccc2c1C(=O)c1c(O)c3c(c(O)c1C2=O)C[C@@](O)(C(=O)CO)C[C@@H]3O[C@H]1C[C@H](N)[C@H](O)[C@H](C)O1 — IC50 (MTT; 24 h): 1.09 µM
C(=N\Nc1cc(N/N=C/c2ccc3ccccc3n2)nc(-c2ccccc2)n1)/c1ccc2ccccc2n1 — IC50 (MTT; 48 h): 7.05 µM
O=C1C(=Nc2cccc(Cl)c2)c2ccccc2N1Cc1ccc([N+](=O)[O-])cc1 — IC50 (MTT; 48 h): 6.95 µM
NS(=O)(=O)c1ccc(-n2nc(C(=O)NN=Cc3ccc(O)cc3)cc2-c2ccccc2)cc1 — IC50 (fluorescence; 48 h): 16.9 µM
O=[N+]([O-])c1cc(I)c(O)c(C=NNc2ccc(C(F)(F)F)cc2)c1 — IC50 (MTT; 24 h): 8.56 µM
